A short description of data set [1]: Drug metabolism in cynomolgus monkey urine assessed as hydrolysis of amide bond at 10 mg/kg. The data set is classed as ADME, organism-based, Macaca fascicularis. The settings on record: in vivo.
Data set [2] has as its system Liver microsome. As to the kind of experiment: Drug metabolism in human liver microsomes assessed as hydrolysis of amide bond. The data set is classed as ADME. Background: Liver microsomes are a subcellular fraction often used to study metabolism.
Data set [3] deals with Delta-type opioid receptor (Homo sapiens) (UniProt P41143). As to the kind of experiment: Inhibition of human delta opioid receptor at 10 uM by radioligand binding assay. A digest of the protocol:
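Outsourced broad receptor-screening panel of 78 targets, each tested at a single 10 uM concentration; read-out is percent inhibition. Detailed conditions are given only in the Supporting Information.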

For data set [4], the target named is Cannabinoid receptor 1 (Homo sapiens) (UniProt P21554). Put plainly: Inhibition of human CB1 receptor at 10 uM by radioligand binding assay. A digest of the protocol:
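Commercial receptor scan across a 78-target panel, with percent inhibition measured at a test concentration of 10 uM.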

For one compound, Stability and inhibition results are on record in ChEMBL document CHEMBL3739255, “Novel Series of Dihydropyridinone P2X7 Receptor Antagonists” (J Med Chem, 2015).

Usually inhibition stands for how much of the control response was suppressed.

A value given as a limit tells only on which side of the number the result lay.

Chain of Delta-type opioid receptor (Homo sapiens) (P41143 whole entry): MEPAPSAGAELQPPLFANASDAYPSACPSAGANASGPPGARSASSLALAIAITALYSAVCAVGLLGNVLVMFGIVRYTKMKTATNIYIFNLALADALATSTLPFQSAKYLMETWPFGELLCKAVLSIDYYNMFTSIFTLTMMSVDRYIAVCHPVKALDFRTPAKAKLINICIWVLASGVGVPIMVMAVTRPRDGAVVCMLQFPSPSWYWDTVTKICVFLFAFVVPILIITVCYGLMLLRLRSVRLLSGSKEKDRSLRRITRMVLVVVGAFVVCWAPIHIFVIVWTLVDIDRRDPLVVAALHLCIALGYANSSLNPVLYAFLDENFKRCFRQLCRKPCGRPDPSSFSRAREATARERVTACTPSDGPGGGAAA
Chain of Cannabinoid receptor 1 (Homo sapiens) (P21554 whole entry): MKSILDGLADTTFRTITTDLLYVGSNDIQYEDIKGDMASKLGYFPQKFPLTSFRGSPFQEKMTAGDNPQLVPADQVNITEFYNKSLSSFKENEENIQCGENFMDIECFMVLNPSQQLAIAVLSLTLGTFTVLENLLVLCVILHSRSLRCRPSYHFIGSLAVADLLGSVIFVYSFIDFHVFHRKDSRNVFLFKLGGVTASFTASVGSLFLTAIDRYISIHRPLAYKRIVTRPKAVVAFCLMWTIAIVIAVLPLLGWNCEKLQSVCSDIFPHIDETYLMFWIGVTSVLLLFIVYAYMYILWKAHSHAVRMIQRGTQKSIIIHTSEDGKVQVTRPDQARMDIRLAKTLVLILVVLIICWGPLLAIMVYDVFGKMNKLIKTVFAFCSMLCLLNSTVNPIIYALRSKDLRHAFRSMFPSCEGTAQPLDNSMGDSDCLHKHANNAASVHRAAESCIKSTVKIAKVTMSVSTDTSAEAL

On to `Cc1cc(Cl)c(OCCO)cc1NC(=O)C1=CNC(=O)C[C@H]1c1ccc(F)cc1`, for which the Stability result in data set [1] and in data set [2] was “Stable” each time. The inhibition in data set [3] and in data set [4] was less than 30% each time.
